Among the data in ChEMBL document CHEMBL1157613, “Salicylic acid based small molecule inhibitor for the oncogenic Src homology-2 domain containing protein tyrosine phosphatase-2 (SHP2)” (J Med Chem, 2010) are inhibition, IC50 and Activity values, retold here.

Active and inactive are the calls of the source. No cut-off for these calls is given here.

Test [1] addresses T1, Tyrosine-protein phosphatase non-receptor type 11 (Mus musculus) (UniProt P35235).
T1 sequence (whole entry): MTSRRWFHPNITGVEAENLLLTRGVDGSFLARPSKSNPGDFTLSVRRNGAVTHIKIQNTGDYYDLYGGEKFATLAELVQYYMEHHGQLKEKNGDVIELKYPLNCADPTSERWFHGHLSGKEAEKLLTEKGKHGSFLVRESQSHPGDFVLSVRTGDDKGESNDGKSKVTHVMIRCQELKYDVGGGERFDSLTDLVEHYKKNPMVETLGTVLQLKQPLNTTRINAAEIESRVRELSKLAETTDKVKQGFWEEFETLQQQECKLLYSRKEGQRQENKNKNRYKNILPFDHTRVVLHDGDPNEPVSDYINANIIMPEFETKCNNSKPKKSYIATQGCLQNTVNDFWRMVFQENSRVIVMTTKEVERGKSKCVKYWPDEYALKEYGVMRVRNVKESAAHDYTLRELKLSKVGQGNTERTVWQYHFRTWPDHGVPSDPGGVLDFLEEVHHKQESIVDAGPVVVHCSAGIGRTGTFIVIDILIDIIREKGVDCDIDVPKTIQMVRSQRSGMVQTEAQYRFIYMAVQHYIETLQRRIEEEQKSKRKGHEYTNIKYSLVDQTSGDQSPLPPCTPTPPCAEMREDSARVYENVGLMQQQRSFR
Briefly: Inhibition of SHP2-dependent ERK1/2 activation in EGF-stimulated mouse NIH/3T3 cells assessed as phosphorylated ERK1/2 level at 10 uM treated for 3 hrs before EGF challenge measured after 5 to 15 mins of EGF stimulation by immunoblot analysis. Type of test: cell-based. To be noted: NIH3T3. (In general: Immunoblotting shows a protein as a band on a membrane.)

Test [2] concerns the target T2, Receptor-type tyrosine-protein phosphatase C (Homo sapiens, UniProt P08575).
T2 sequence (P08575 whole entry): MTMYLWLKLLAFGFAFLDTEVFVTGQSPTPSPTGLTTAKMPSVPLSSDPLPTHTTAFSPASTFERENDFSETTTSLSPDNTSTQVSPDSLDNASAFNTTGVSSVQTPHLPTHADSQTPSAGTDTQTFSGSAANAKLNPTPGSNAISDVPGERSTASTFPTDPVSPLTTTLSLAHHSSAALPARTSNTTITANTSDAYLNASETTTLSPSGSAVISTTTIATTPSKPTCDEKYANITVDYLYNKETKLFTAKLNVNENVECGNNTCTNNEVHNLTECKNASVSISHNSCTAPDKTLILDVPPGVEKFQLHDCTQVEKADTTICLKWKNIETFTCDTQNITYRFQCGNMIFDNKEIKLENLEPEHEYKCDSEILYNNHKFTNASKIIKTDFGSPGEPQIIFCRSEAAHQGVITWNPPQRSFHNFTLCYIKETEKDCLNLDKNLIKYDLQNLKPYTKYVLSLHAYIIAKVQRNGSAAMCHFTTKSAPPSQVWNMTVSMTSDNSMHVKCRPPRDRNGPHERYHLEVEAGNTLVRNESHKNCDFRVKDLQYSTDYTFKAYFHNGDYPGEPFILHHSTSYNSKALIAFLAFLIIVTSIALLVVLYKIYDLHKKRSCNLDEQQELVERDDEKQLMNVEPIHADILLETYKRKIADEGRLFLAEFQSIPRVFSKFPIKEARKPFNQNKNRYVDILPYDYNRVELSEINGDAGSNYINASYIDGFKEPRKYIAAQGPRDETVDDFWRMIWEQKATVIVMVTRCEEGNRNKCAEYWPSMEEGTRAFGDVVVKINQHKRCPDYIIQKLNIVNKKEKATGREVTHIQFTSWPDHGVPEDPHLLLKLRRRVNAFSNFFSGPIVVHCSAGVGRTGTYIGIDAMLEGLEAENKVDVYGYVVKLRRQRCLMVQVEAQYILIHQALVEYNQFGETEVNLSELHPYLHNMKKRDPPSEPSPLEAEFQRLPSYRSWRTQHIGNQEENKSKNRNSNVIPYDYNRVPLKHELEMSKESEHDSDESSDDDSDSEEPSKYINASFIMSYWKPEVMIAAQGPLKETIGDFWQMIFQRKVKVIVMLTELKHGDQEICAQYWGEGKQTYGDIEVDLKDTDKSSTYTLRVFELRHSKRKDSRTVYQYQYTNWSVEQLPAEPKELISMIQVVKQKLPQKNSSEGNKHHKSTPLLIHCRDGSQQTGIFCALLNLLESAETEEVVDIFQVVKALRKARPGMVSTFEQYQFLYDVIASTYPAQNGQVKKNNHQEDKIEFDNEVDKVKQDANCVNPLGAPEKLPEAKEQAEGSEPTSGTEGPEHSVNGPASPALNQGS
Briefly: Inhibition of CD45 expressed in Escherichia coli assessed as inhibition of p-nitrophenyl phosphate hydrolysis at pH 7 by spectrophotometry.

For test [3], the target named is Receptor-type tyrosine-protein phosphatase F (Homo sapiens, UniProt P10586). Briefly: Inhibition of LAR expressed in Escherichia coli assessed as inhibition of p-nitrophenyl phosphate hydrolysis at pH 7 by spectrophotometry.
The target in test [4] is Tyrosine-protein phosphatase non-receptor type 6 (Homo sapiens, UniProt P29350). Briefly: Inhibition of SHP1 expressed in Escherichia coli assessed as inhibition of p-nitrophenyl phosphate hydrolysis at pH 7 by spectrophotometry.
Chain of Tyrosine-protein phosphatase non-receptor type 6 (P29350 whole entry): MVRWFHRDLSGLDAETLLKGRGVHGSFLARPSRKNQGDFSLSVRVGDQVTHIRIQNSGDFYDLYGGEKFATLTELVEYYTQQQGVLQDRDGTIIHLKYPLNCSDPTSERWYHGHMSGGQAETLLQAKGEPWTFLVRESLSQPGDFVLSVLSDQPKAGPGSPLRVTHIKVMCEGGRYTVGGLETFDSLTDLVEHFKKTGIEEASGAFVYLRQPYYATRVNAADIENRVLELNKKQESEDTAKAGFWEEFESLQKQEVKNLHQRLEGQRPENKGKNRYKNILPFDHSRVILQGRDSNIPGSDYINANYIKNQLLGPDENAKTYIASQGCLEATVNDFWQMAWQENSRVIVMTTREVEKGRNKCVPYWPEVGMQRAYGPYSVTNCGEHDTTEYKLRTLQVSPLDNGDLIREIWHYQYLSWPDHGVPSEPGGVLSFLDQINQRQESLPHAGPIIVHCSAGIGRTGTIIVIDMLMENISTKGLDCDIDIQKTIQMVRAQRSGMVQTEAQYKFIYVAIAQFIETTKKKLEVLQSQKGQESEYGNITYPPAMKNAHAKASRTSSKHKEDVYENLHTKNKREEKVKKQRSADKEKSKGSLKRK
For test [5], the species on record is Mus musculus. Kind of test: Antiproliferative activity against GM-CSF-stimulated C57/BL6 mouse low density BM-MNC expressing SHP2 D61Y mutant assessed as inhibition of hyperproliferation at 10 uM after 16 hrs by [3H]thymidine incorporation assay. The format is functional. The note with it: C57Bl/6. The procedure, abridged:
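Marrow low-density mononuclear cells from C57Bl/6 mice (Ficoll), prestimulated 24 h with SCF, G-CSF, Tpo (100 ng/mL), retrovirally transduced 48 h with wild-type SHP2, D61Y or E76K, EGFP-sorted. Starved 4 h in 0.2% BSA; 5 × 10^4 cells cultured 16 h in GM-CSF 0-1 ng/mL ± 10 μM compound, then pulsed with 1.0 μCi [3H]thymidine for 6-8 h; counts per minute; n = 3.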
In general terms: Uptake of a labelled nucleoside into DNA is a usual measure of proliferation.

The target of test [6] is Dual specificity protein phosphatase 3 (Homo sapiens, UniProt P51452). Kind of test: Inhibition of VHR expressed in Escherichia coli assessed as inhibition of p-nitrophenyl phosphate hydrolysis at pH 7 by spectrophotometry.
Chain of Dual specificity protein phosphatase 3 (P51452 whole entry): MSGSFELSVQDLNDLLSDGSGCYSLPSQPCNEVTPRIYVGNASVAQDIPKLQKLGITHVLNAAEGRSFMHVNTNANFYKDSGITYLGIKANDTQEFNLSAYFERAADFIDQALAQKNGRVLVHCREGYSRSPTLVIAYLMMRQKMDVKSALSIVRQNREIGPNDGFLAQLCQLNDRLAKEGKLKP
Test [7] is filed under the species Mus musculus. Briefly: Antiproliferative activity against GM-CSF-stimulated C57/BL6 mouse low density BM-MNC assessed as inhibition of hyperproliferation at 10 uM after 16 hrs by [3H]thymidine incorporation assay. To be noted: C57Bl/6.
For test [8], the target named is Tyrosine-protein phosphatase non-receptor type 13 (Homo sapiens, UniProt Q12923). Kind of test: Inhibition of FAP1 expressed in Escherichia coli assessed as inhibition of p-nitrophenyl phosphate hydrolysis at pH 7 by spectrophotometry.
Chain of Tyrosine-protein phosphatase non-receptor type 13 (Q12923 whole entry): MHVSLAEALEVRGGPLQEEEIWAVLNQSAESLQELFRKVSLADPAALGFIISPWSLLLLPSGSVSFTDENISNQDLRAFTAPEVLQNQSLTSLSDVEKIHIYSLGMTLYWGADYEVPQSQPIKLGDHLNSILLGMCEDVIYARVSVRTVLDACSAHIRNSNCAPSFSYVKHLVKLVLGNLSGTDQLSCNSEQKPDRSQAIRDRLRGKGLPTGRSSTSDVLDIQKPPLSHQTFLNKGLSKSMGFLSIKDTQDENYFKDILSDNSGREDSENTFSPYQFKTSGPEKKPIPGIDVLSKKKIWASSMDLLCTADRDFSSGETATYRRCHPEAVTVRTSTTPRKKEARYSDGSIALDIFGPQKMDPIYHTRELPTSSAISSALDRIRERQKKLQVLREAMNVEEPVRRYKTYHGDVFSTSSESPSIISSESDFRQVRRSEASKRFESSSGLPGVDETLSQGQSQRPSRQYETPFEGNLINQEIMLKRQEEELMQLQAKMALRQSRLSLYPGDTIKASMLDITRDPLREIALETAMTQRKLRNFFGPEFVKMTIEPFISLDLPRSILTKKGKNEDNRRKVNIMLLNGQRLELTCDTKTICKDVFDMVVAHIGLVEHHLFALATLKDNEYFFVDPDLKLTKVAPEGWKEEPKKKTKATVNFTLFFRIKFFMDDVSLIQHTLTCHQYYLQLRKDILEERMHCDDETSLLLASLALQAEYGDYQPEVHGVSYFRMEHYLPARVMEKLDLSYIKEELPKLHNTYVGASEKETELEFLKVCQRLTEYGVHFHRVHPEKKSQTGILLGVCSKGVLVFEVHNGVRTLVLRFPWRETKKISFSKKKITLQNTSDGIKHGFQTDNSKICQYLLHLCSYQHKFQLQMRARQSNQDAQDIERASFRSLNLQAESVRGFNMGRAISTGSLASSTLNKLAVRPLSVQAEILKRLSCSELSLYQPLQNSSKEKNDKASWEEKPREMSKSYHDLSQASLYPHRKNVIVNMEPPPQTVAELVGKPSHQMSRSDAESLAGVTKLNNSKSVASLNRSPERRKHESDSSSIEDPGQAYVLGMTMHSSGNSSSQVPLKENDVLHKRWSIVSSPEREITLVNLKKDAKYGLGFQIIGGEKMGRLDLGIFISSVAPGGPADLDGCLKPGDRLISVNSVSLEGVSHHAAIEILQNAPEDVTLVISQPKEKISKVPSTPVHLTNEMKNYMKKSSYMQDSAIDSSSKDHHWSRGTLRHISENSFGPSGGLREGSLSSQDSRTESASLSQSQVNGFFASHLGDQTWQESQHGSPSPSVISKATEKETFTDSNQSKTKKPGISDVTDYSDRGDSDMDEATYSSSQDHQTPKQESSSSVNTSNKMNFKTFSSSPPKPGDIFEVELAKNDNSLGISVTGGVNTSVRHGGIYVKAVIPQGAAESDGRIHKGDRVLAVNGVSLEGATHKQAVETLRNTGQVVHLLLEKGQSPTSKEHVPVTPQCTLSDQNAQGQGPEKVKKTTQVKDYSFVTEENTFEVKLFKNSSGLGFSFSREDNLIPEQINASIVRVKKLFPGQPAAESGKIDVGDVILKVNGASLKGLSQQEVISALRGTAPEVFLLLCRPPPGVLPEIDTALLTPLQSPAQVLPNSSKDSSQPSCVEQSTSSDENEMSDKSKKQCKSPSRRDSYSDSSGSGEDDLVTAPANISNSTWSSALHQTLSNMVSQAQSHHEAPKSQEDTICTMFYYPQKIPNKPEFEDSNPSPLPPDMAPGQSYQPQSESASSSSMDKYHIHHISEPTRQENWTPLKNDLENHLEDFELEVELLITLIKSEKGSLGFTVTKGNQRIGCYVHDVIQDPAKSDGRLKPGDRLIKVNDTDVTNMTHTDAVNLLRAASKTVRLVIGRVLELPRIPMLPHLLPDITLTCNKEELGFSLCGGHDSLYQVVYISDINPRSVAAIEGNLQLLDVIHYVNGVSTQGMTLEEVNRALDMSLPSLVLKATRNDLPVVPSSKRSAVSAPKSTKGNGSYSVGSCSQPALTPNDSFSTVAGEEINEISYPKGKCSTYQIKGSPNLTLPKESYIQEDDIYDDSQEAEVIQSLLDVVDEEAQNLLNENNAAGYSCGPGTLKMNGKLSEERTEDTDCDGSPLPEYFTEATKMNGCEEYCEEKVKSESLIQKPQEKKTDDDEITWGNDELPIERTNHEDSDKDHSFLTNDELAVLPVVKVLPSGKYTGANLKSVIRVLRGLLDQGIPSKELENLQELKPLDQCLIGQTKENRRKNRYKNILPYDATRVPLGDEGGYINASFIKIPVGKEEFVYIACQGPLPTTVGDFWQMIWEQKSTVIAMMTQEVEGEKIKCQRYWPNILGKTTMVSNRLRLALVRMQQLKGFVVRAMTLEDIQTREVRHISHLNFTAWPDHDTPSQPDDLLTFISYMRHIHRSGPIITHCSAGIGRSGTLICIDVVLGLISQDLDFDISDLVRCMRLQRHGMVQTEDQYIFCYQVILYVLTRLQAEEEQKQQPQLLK

What is called IC50 is the point on the concentration scale where inhibition reaches its midpoint. Turning to `Cn1c(-c2ccccc2)c(-c2cn(CCC(=O)Nc3ccc(-c4ccccc4)cc3)nn2)c2cc(C(=O)O)c(O)cc21`, the inhibition result in test [1] was “inactive”. Besides, the IC50 is 30 µM in test [2]; > 50 µM in test [3]; 15.7 µM in test [4]; > 50 µM in test [6]; 20.3 µM in test [8]. Further, the result in the test listed under Mus musculus [5] and in the test listed under Mus musculus [7] was Active.
